PMC2906681 (Biochemical pharmacology, 2010)
Where a chain is given by its changes, count along the chain named.

Experiments:
[1] = molecular target: T1, His-tagged Shp2 (amino acids 1–525) (Homo sapiens, UniProt Q06124); test: Surface plasmon resonance; conditions: SPR, 1:1 binding model
T1 sequence (Q06124 1-525): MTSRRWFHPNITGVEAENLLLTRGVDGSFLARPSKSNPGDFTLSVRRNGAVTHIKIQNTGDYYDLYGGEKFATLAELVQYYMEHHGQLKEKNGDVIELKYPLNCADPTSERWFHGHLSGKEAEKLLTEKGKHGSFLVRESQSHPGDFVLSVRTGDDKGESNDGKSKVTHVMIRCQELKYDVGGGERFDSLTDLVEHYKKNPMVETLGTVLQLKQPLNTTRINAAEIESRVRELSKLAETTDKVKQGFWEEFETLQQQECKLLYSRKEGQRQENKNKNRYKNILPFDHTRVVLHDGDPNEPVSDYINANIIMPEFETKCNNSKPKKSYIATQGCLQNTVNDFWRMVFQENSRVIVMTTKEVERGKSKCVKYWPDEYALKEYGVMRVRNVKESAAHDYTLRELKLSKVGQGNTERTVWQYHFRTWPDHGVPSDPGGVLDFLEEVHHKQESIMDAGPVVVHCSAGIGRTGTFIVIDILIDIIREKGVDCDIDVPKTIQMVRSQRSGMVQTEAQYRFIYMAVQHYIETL

[2] = molecular target: T2, non-fusion Shp2 PTP protein (Homo sapiens, UniProt Q06124); test: Enzyme kinetics analysis of Shp2 PTP inhibition; format: biochemical; conditions: Lineweaver-Burk, AIC comparison
T2 sequence (Q06124 247-517 limits assumed): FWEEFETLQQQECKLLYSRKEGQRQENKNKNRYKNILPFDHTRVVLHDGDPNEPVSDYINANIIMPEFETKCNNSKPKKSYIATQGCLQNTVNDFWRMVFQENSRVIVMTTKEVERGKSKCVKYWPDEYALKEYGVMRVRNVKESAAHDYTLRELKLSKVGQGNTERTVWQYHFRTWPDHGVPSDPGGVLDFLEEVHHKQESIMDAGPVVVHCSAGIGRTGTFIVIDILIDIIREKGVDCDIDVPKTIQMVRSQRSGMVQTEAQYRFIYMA

Shp2 [3] = molecular target: T3, Shp2 (Homo sapiens, UniProt Q06124); test: Cell-based Shp2 inhibition assays
T3 sequence (Q06124 1-593): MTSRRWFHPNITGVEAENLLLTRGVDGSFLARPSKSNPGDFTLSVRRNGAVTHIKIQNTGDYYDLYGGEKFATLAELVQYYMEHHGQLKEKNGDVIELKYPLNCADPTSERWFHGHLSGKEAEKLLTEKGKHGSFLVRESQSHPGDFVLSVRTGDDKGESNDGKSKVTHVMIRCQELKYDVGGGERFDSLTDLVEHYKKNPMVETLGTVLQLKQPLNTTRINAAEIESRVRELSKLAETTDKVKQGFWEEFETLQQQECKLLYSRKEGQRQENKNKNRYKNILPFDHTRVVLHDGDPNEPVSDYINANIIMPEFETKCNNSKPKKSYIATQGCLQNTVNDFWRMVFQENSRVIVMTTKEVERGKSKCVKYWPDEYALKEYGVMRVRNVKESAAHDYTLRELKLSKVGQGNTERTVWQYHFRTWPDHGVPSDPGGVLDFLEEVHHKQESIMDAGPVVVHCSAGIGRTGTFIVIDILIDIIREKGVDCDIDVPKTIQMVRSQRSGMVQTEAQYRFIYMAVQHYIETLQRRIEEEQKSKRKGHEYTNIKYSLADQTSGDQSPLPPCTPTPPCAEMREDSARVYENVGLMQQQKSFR

TF-1/Shp2^E76K cells [4] = test: Fluorescence uptake assay; format: in vitro ADME; conditions: 5 h incubation, ex/em 485/535 nm
How it was run: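 TF-1/Shp2E76K cells (6 × 10^5 in 1 ml RPMI1640/10% FBS) were incubated 5 h at 37 °C/5% CO2 with test compound or DMSO. Fluorescence (485/535 nm) was read in the whole suspension, then in cell-free medium (supernatant plus washes) and in twice-washed pellets. Fraction totals were expressed relative to the 100 µM suspension, set as 100%. Two duplicate experiments (n = 4).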

cells = test: Confocal laser scanning microscopy of compound uptake; format: in vitro ADME; conditions: 25 µM, 3 h
How it was run: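 TF-1/Shp2E76K cells grown in glass-bottom dishes were exposed to test compound at 25 µM for 3 h, then Hoechst 33342 (5 µg/ml) was added. Internal confocal sections were imaged with a 63X/1.40NA oil objective (2,520×), using 458 nm argon and 405 nm diode excitation with tunable emission filters. Compound fluorescence was viewed green.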

Shp2 [5] = molecular target: T3, Shp2; test: EGF-stimulated Shp2 PTP activity in immune complexes from MDA-MB-468 cells; format: cell-based; conditions: EGF 50 ng/ml 10 min
How it was run: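 Sub-confluent MDA-MB-468 cells were serum-starved 18 h in DMEM/0.1% BSA, pretreated overnight with test compound (20 or 100 µM), then EGF-stimulated (50 ng/ml, 10 min). Lysate (0.2 mg, Hepes pH 7.4 PTP lysis buffer) was immunoprecipitated with anti-Shp2/protein G for 2 h at 4 °C and washed. Complexes were reacted with 50 µM DiFMUP for 20 min at room temperature, and DiFMU fluorescence was read. Pellets were immunoblotted for Shp2. Two experiments, duplicates.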

Shp2^E76K = molecular target: T4, Shp2^E76K (Homo sapiens, UniProt Q06124, E76K); test: Shp2^E76K PTP activity in immune complexes from TF-1/Shp2^E76K cells; format: cell-based; conditions: GM-CSF-free medium
T4 sequence (Q06124 1-593 E76K): T3 sequence (Q06124 1-593) with E76K
How it was run: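 TF-1/Shp2E76K cells were treated in GM-CSF-free RPMI1640/10% FBS with test compound at various concentrations. Flag-Shp2E76K was immunoprecipitated with anti-Flag M2/protein G (0.2 mg lysate, 2 h, 4 °C) and washed. Complexes were incubated with 50 µM DiFMUP for 20 min at room temperature, and fluorescence was measured. Part of each immunoprecipitate was blotted for Shp2. Two experiments.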

TF-1/Shp2^E76K cells [6] = test: Cell growth assay; format: cell-based
How it was run: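 TF-1/Shp2E76K cells were plated at 1,000 cells/well in triplicate in RPMI1640/10% FBS without GM-CSF, with test compound. The compound volume was ≤0.1% of the total. Cells were incubated 4 days at 37 °C/5% CO2, then relative viable cell number was read with CellTiterGlo. Data came from two triplicate experiments.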

[7] = molecular target: T5, GST-Shp2 PTP domain protein (Homo sapiens, UniProt Q06124); test: In vitro Shp2 PTP activity inhibition assay; format: biochemical
T5 sequence (Q06124 247-517 limits assumed): T2 sequence (Q06124 247-517 limits assumed)

[8] = test system: paxillin dephosphorylation; test: EGF-induced paxillin tyrosine dephosphorylation in MDA-MB-468 cells; format: cell-based; conditions: 20 µM, 2 h; EGF 50 ng/ml 10 min
How it was run: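 Serum-starved MDA-MB-468 cells received test compound (20 µM, 2 h) and/or EGF (50 ng/ml, 10 min). Cells were lysed on ice in Tris buffer (pH 7.5) containing Na3VO4, NaF, pyrophosphate and protease inhibitors. Paxillin was immunoprecipitated, resolved by SDS-PAGE and immunoblotted with anti-phosphotyrosine and anti-paxillin antibodies.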

Erk1/2 activation = test: EGF-stimulated Erk1/2 activation in MDA-MB-468 cells; format: cell-based; conditions: 0–20 µM tested, EGF 2 ng/ml 5 min
How it was run: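 Serum-starved MDA-MB-468 cells were pretreated with test compound (0–20 µM), then stimulated with EGF (2 ng/ml, 5 min). Cleared lysates were immunoblotted for dual-phosphorylated Erk1/2 and total Erk1/2.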

MDA-MB-468 cells = test: Transwell cell migration assay; format: cell-based; conditions: EGF 10 ng/ml, 16 h
pErk1/2 and Bcl-XL = pErk1/2 and Bcl-XL immunoblotting in TF-1/Shp2^E76K cells; format: cell-based; conditions: concentration-dependent
TF-1/Shp2^E76K cells [9] = test: EB/AO staining apoptosis assay; format: cell-based; conditions: 3 days, base level 4.2%
[10] = test system: STAT1 tyrosine phosphorylation; test: IFN-γ-stimulated STAT1 tyrosine phosphorylation in HT-29 cells; format: cell-based; conditions: 20 µM, 2 h pre-treatment, IFN-γ 20 U/ml
ISRE-luciferase reporter = test: ISRE luciferase reporter assay in HT-29 cells; format: cell-based
How it was run: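 HT-29 cells (5 × 10^5 per well) were co-transfected by lipofection with 1.6 µg pISRE-Luc and 0.4 µg β-gal plasmids. They were then stimulated with 50 U/ml IFN-γ for 6 h or left unstimulated. Luciferase was normalized to β-galactosidase activity; two duplicate experiments (n = 4).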

p21 = p21 expression in HT-29 cells; format: cell-based; conditions: 12.5 µM with IFN-γ, 24 h, versus IFN-γ alone
How it was run: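 HT-29 cells were treated 24 h with IFN-γ at indicated amounts, with or without test compound at 12.5 µM. Cell lysates were immunoblotted for p21, with β-actin as loading reference.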

HT-29 cells = test: Cell growth assay; format: cell-based; conditions: for fraction of inhibition: 4 days
How it was run: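 HT-29 cells at 1,000 cells/well, in triplicate, in RPMI1640/10% FBS with IFN-γ (100 U/ml) and/or test compound or vehicle. Compound volume kept ≤0.1% of total. Incubated 4 days at 37 °C/5% CO2. Relative viable cell number was read by CellTiterGlo luminescence. Synergism of the two agents was calculated with the Bliss definition.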

Shp1 = conditions: cited from earlier work
most of other PTPs = conditions: cited from earlier work

## O=C1Nc2ccc(S(=O)(=O)NCc3ccc(F)cc3)cc2/C1=N/Nc1cccc(C(=O)O)c1 [SPI-112, (Z)-3-(2-(5-(N-(4-fluorobenzyl)sulfamoyl)-2-oxoindolin-3-ylidene)hydrazinyl)benzoic acid]
[1]
  association rate Ka: 22400 M⁻¹ s⁻¹
[2]
  best fitted inhibition model: competitive inhibition model
Shp2 [3]
  activity in cell-based Shp2 inhibition assays: no detectable activity
TF-1/Shp2^E76K cells [4]
  fluorescent signal associated with the cell pellets: only trace amount
cells
  green fluorescence in confocal images of internal sections of cells: did not have green fluorescence
Shp2 [5]; 100 µM pre-treatment overnight
  effect on EGF-stimulated Shp2 PTP activity: did not affect
Shp2^E76K
  Shp2^E76K PTP activity in treated cells: no decrease
TF-1/Shp2^E76K cells [6]; GM-CSF-free medium, 4 days
  effect on viable cells: did not affect

## COC(=O)c1cccc(N/N=C2\C(=O)Nc3ccc(S(=O)(=O)NCc4ccc(F)cc4)cc32)c1 [SPI-112Me, (Z)-3-(2-(5-(N-(4-fluorobenzyl)sulfamoyl)-2-oxoindolin-3-ylidene)hydrazinyl)benzoic acid methyl ester]
[7]
  IC50: > 100 µM
TF-1/Shp2^E76K cells [4]
  fluorescent signal associated with the cell pellets: substantial amount
cells
  green fluorescence in confocal images of internal sections of cells: readily detectable
Shp2 [5]; 20 µM pre-treatment overnight
  reduction of EGF-stimulated Shp2 PTP activity: 77%
[8]
  effect on EGF-induced paxillin tyrosine dephosphorylation: prevented
Erk1/2 activation
  concentration at which inhibition of EGF-stimulated pErk1/2 signal was observed: 10 µM
MDA-MB-468 cells; 12.5 µM
  reduction of EGF-stimulated cell migration: 62%
MDA-MB-468 cells; 25 µM
  effect on EGF-stimulated cell migration: completed blocked
Shp2^E76K
  Shp2^E76K PTP activity in treated cells: lower Shp2^E76K PTP activity
pErk1/2 and Bcl-XL
  amounts of pErk1/2 and Bcl-XL: reduced
TF-1/Shp2^E76K cells [6]; 96 h, read-out: concentration giving a 50% decrease in viable cells
  IC50: 10 µM
TF-1/Shp2^E76K cells [9]; 12.5 µM
  apoptotic cells: 9.3%
TF-1/Shp2^E76K cells [9]; 25 µM
  apoptotic cells: 18.8%
[10]
  effect on IFN-γ-stimulated STAT1 tyrosine phosphorylation: increased amount of tyrosine-phosphorylated STAT1
ISRE-luciferase reporter; 10 µM SPI-112Me plus IFN-γ 50 U/ml
  activation of ISRE luciferase activity: 54%
ISRE-luciferase reporter; 25 µM SPI-112Me plus IFN-γ 50 U/ml
  activation of ISRE luciferase activity: 98%
p21
  p21 expression: higher levels of p21
HT-29 cells; 6.25 µM SPI-112Me alone
  fraction of inhibition: 0.32
HT-29 cells; 6.25 µM SPI-112Me plus IFN-γ 100 U/ml
  fraction of inhibition: 0.57
HT-29 cells; 12.5 µM SPI-112Me alone
  fraction of inhibition: 0.71
HT-29 cells; 12.5 µM SPI-112Me plus IFN-γ 100 U/ml
  fraction of inhibition: 0.84
HT-29 cells; IFN-γ 100 U/ml plus SPI-112Me
  combination effect with IFN-γ on inhibition of cell growth (Bliss): synergistic

## IFN-γ: interferon-γ, cytokine used to stimulate STAT1 signaling in HT-29 cells
ISRE-luciferase reporter; IFN-γ 50 U/ml alone, 6 h
  activation of ISRE luciferase activity: 26%
HT-29 cells; IFN-γ 100 U/ml alone
  fraction of inhibition: 0.18

## O=C1C(=NNc2ccc(S(=O)(=O)O)cc2)C(c2ccc([N+](=O)[O-])cc2)=NN1c1ccccc1 [PHPS1, phenylhydrazonopyrazolone sulfonate 1]
Shp1
  selectivity against Shp1: 14 fold
Most of other PTPs
  selectivity against most of other PTPs: > 10

## O=C(O)c1cc(O)c(=O)c2c(O)c(O)ccc2c1 [DCA, 7-deshydroxypyrogallin-4-carboxylic acid]
Shp1
  Shp1 inhibition compared with Shp2: same potency
